# Measurements reported in publication PMC5260863 (Journal of medicinal chemistry, 2016).
# “And” between values parts separate entries of the source, which are not always exact repeats. Identical values can stand only once.
# Key:
# HEK293 lysate = HEK293 lysate inhibition assay; format: biochemical, human; settings: read-out: IC50 HEK293, mean of at least three experiments ± SEM
# MV4–11 cells [1] = assay: MV4–11 EC50 analysis; format: cell-based, human
# MV4–11 cells [2] = assay: Western blot analysis of MV4–11 cells; format: cell-based, human; settings: for AcHH3 and AcHH4 at varied doses: 6 hours
# Summary of the method: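 Cells were seeded at 500k cells/mL in 6-well plates and pre-incubated 24 h. They were then exposed to test compound at 100 nM for 24 h, or at varied doses for 6 h. Pellets were lysed in RIPA (Tris, NaCl, EDTA, SDS, deoxycholate, Triton X-100), sonicated, spun 15 min at 4°C, then heated in β-mercaptoethanol/LDS at 90°C. Primary antibody ran overnight at 4°C. Bands were normalized to actin, n ≥ 2.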
# RPMI-8226 cells = assay: Cell viability, CellTiter-Blue; format: cell-based, human; settings: even at mM concentrations
# [3] = ESI-LCMS glucuronidation assay; format: in vitro ADME, human; settings: 12 hours at 37°C; for glucuronidation in human liver microsomes with UDP Glucuronic acid: alamethicin, ESI-LCMS
# Summary of the method: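 Pooled mixed-gender human liver microsomes at 250 µg/mL in 100 mM Tris HCl, pH 7.5. Alamethicin 1 µg/mL and MgCl2 5 mM (final), rocked 15 min at 4°C for pore formation. Test compound (5 mM stock) added with UDPGA (50 mM stock) or water, rocked 12 h at 37°C. Quenched with water/acetonitrile/formic acid 47:50:3, centrifuged 15000g. Supernatant analysed by reversed-phase ESI-LCMS TIC.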
# HEK293 cells = assay: HEK293 EC50 analysis; format: cell-based, human; settings: 48 hours of treatment
# HeLa cells = assay: HeLa EC50 analysis; format: cell-based, human; settings: 48 hours of treatment
# human PBMCs = assay: Human peripheral blood mononuclear cell analysis; format: cell-based
# recombinant HDAC1 = recombinant HDAC1 (Homo sapiens, UniProt Q13547); assay: Recombinant HDAC Vmax study; format: biochemical
# recombinant HDAC3 = recombinant HDAC3 (Homo sapiens, UniProt O15379); assay: Recombinant HDAC Vmax study; format: biochemical
# Chain of recombinant HDAC3 (O15379 whole entry): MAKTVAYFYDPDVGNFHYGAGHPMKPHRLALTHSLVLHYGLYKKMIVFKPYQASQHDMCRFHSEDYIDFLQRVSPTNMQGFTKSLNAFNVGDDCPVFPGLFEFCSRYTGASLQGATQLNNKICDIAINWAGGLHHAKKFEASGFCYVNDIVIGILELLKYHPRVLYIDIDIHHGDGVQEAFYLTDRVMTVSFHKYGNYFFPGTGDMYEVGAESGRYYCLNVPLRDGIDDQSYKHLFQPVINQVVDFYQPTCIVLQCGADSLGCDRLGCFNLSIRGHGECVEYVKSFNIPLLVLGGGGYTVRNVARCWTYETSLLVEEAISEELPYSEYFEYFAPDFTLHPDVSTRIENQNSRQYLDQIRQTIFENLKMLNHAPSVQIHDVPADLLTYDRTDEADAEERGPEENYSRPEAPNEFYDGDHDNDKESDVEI
# Chain of recombinant HDAC3 (Q9Y618 395-489 partner limits assumed): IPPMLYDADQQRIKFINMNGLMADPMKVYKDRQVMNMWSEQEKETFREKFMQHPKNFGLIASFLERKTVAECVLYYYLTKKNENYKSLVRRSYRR
# Chain of recombinant HDAC1 (Q13547 whole entry): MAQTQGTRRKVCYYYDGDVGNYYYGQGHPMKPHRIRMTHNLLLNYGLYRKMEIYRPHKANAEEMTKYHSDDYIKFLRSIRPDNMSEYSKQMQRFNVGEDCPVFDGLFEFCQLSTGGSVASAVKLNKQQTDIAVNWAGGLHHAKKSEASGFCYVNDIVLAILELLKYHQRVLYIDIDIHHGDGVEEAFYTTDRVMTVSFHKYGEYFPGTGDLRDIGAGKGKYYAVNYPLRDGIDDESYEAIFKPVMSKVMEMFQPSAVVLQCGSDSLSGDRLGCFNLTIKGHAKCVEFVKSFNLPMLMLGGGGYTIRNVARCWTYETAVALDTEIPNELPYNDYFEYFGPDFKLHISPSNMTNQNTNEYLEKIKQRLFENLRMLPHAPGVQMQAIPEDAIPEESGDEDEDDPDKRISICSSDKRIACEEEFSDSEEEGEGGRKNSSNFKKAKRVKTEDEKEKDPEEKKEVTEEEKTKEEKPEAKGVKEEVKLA
smiles,measurement,setting,value
"C/C=C/CNNC(=O)c1ccc(CNC(=O)c2ccccc2)cc1 [2a, (E)-N-(4-(2-(but-2-en-1-yl)hydrazine-1-carbonyl)benzyl)benzamide]",IC50,HEK293 lysate,> 10000 nM
"CC(C)NNC(=O)c1ccc(CNC(=O)c2ccccc2)cc1 [2b, N-(4-(2-isopropylhydrazine-1-carbonyl)benzyl)benzamide]",IC50,HEK293 lysate,> 10000 nM
"CCCCCNNC(=O)c1ccc(CNC(=O)/C=C/c2ccccc2)cc1 [3d, N-(4-(2-pentylhydrazine-1-carbonyl)benzyl)cinnamide]",IC50,HEK293 lysate,691 ± 54.7 nM
"CCCCNNC(=O)c1ccc(OC)cc1 [1a, N’-butyl-4-methoxybenzohydrazide]",IC50,HEK293 lysate,727 ± 10.8 nM
"CCCCCCCNNC(=O)c1ccc(CNC(=O)c2ccccc2)cc1 [2h, N-(4-(2-heptylhydrazine-1-carbonyl)benzyl)benzamide]",IC50,HEK293 lysate,2160 ± 896 nM
"CCCCNNC(=O)CCc1ccccc1 [1h, N’-butyl-3-phenylpropanehydrazide]",IC50,HEK293 lysate,> 10000 nM
"CCCCCCCCNNC(=O)c1ccc(CNC(=O)c2ccccc2)cc1 [2i, N-(4-(2-octylhydrazine-1-carbonyl)benzyl)benzamide]",IC50,HEK293 lysate,> 10000 nM
"CCNNC(=O)c1ccc(CNC(=O)c2ccccc2)cc1 [2l, N-(4-(2-ethylhydrazine-1-carbonyl)benzyl)benzamide]",IC50,HEK293 lysate,427 ± 110 nM
"CC/C=N/NC(=O)c1ccc(CNC(=O)c2ccccc2)cc1 [2c, (E)-N-(4-(2-propylidenehydrazine-1-carbonyl)benzyl)benzamide]",IC50,HEK293 lysate,> 10000 nM
same,activity against MV4–11 cells,"MV4–11 cells [1]; doses as high as 250 µM, negative control",no appreciable activity
same,upregulation of Acetylated Histones H3 and H4 (AcHH3/AcHH4),"MV4–11 cells [2]; 100 nM, 24 hours",no appreciable ability to increase acetylation of histones H3 and H4
"CCCCCCCCCCNNC(=O)c1ccc(CNC(=O)c2ccccc2)cc1 [2k, N-(4-(2-decylhydrazine-1-carbonyl)benzyl)benzamide]",IC50,HEK293 lysate,> 10000 nM
"CCCCNNC(=O)c1cccnc1 [1d, N’-butylnicotinohydrazide]",IC50,HEK293 lysate,4680 ± 909 nM
"CCCCNNC(=O)c1ccc(Oc2ccccc2)cc1 [1c, N’-butyl-4-phenoxybenzohydrazide]",IC50,HEK293 lysate,1690 ± 298 nM
"CCCNNC(=O)c1ccc(CNC(=O)/C=C/c2ccccc2)cc1 [3b, N-(4-(2-propylhydrazine-1-carbonyl)benzyl)cinnamamide]",decrease in EC50 in MV4–11 cells compared to 2d,MV4–11 cells [1]; vs 2d,~2.5 fold
same,kill curve against RPMI-8226,RPMI-8226 cells,incomplete kill curves
same,glucuronidation in human liver microsomes with UDP Glucuronic acid,[3],not readily glucuronidated
same,upregulation of Acetylated Histones H3 and H4 (AcHH3/AcHH4),"MV4–11 cells [2]; 100 nM, 24 hours",higher upregulation of Acetylated Histones H3 and H4 (AcHH3/AcHH4) than vorinostat and entinostat
same,AcHH3 and AcHH4 at varied doses,MV4–11 cells [2],dose-dependent increase in AcHH3 and AcHH4
same,killing of HEK293 cells,HEK293 cells,"Neither 11, 2d, nor 3b display effective killing of this solid tumor cell line"
same,killing of HeLa cells,HeLa cells,"Neither 1l, 2d, nor 3b display effective killing of this solid tumor cell line"
same,toxicity toward PBMCs compared to panobinostat,human PBMCs; 24 hours treatment,superior toxicity (less PBMC killing) than panobinostat
"O=C(NCc1ccc(C(=O)NNCC2CCC2)cc1)c1ccccc1 [2m, N-(4-(2-(cyclobutylmethyl)hydrazine-1-carbonyl)benzyl)benzamide]",IC50,HEK293 lysate,1880 ± 212 nM
"O=C(CCCCCCC(=O)Nc1ccccc1)NO [vorinostat, reference compound]",glucuronidation in human liver microsomes with UDP Glucuronic acid,[3],presence of the o-glucuronidated metabolite
same,"mode of inhibition, HDAC1 (Lineweaver-Burke plot)",recombinant HDAC1,competitive inhibition
same,"mode of inhibition, HDAC3 (Lineweaver-Burke plot)",recombinant HDAC3,competitive inhibition
"CCNNC(=O)c1ccc(CNC(=O)/C=C/c2ccccc2)cc1 [3a, N-(4-(2-ethylhydrazine-1-carbonyl)benzyl)cinnamide]",IC50,HEK293 lysate,171 ± 34.2 nM
"CCCCNNC(=O)c1ccc(CNC(=O)c2ccccc2)cc1 [1l, N-(4-(2-butylhydrazine-1-carbonyl)benzyl)benzamide]",upregulation of Acetylated Histones H3 and H4 (AcHH3/AcHH4),"MV4–11 cells [2]; 100 nM, 24 hours",higher upregulation of Acetylated Histones H3 and H4 (AcHH3/AcHH4) than vorinostat and entinostat
same,AcHH3 and AcHH4 at varied doses,MV4–11 cells [2],dose-dependent increase in AcHH3 and AcHH4
same,killing of HEK293 cells,HEK293 cells,"Neither 11, 2d, nor 3b display effective killing of this solid tumor cell line"
same,killing of HeLa cells,HeLa cells,"Neither 1l, 2d, nor 3b display effective killing of this solid tumor cell line"
"CCCNNC(=O)c1ccc(CNC(=O)c2ccccc2)cc1 [2d, N-(4-(2-propylhydrazine-1-carbonyl)benzyl)benzamide]",metabolites in human liver microsomes,"[3]; with and without UDPGA, no NADPH added",Neither vessel contained any detectable metabolites other than parent compound
same,"mode of inhibition, HDAC1 (Lineweaver-Burke plot)",recombinant HDAC1,mixed inhibition
same,upregulation of Acetylated Histones H3 and H4 (AcHH3/AcHH4),"MV4–11 cells [2]; 100 nM, 24 hours",higher upregulation of Acetylated Histones H3 and H4 (AcHH3/AcHH4) than vorinostat and entinostat
same,AcHH3 and AcHH4 at varied doses,MV4–11 cells [2],dose-dependent increase in AcHH3 and AcHH4
same,killing of HEK293 cells,HEK293 cells,"Neither 11, 2d, nor 3b display effective killing of this solid tumor cell line"
same,killing of HeLa cells,HeLa cells,"Neither 1l, 2d, nor 3b display effective killing of this solid tumor cell line"
same,toxicity toward PBMCs compared to panobinostat,human PBMCs; 24 hours treatment,superior toxicity (less PBMC killing) than panobinostat
same,less toxicity toward PBMCs than 3b,"human PBMCs; vs 3b, until the high micromolar range",10 fold and ~ 10 fold
"CCCCNNC(=O)/C=C/c1ccccc1 [1i, N’-butylcinnamohydrazide]",IC50,HEK293 lysate,1440 ± 86.1 nM
"CCCCCCNNC(=O)c1ccc(CNC(=O)/C=C/c2ccccc2)cc1 [3e, N-(4-(2-hexylhydrazine-1-carbonyl)benzyl)cinnamamide]",IC50,HEK293 lysate,1720 ± 139 nM
"CCCCNNC(=O)c1cc2ccccc2o1 [1b, N’-butylbenzofuran-2-carbohydrazide]",IC50,HEK293 lysate,1690 ± 38 nM
"CCCCNNC(=O)c1cccs1 [1f, N’-butylthiophene-2-carbohydrazide]",IC50,HEK293 lysate,3460 ± 669 nM
"CCCCNNC(=O)c1ccco1 [1g, N’-butylfuran-2-carbohydrazide]",IC50,HEK293 lysate,> 10000 nM
"O=C(NCc1ccc(C(=O)NNCCC(F)(F)F)cc1)c1ccccc1 [2f, N-(4-(2-(3,3,3-trifluoropropyl)hydrazine-1-carbonyl)benzyl)benzamide]",IC50,HEK293 lysate,1230 ± 136 nM
"O=C(NCc1ccc(C(=O)NNCC2CC2)cc1)c1ccccc1 [2g, N-(4-(2-(cyclopropylmethyl)hydrazine-1-carbonyl)benzyl)benzamide]",IC50,HEK293 lysate,1620 ± 196 nM
"CCCCCCNNC(=O)c1ccc(CNC(=O)c2ccccc2)cc1 [2j, N-(4-(2-hexylhydrazine-1-carbonyl)benzyl)benzamide]",IC50,HEK293 lysate,550 ± 134 nM
"CCCCNNC(=O)c1cccc2ccccc12 [1j, N’-butyl-1-napthohydrazide]",IC50,HEK293 lysate,> 10000 nM
"Cc1[nH]c2ccccc2c1CCNCc1ccc(/C=C/C(=O)NO)cc1 [Panobinostat, panobinostat, reference compound]",Acetylated Tubulin (AcTub) levels,"MV4–11 cells [2]; 100 nM, 24 hours, marker of HDAC6 inhibition",the only inhibitor to raise Acetylated Tubulin (AcTub) levels at this concentration
same,concentration at which toxicity toward PBMCs is displayed,human PBMCs; 24 hours treatment,10 nM
